According to ChEMBL document CHEMBL1629474, “Massive screening yields novel and selective Trypanosoma cruzi triosephosphate isomerase dimer-interface-irreversible inhibitors with anti-trypanosomal activity” (Eur J Med Chem, 2010):
Active and inactive are the calls of the source. How the calls were made is not given here.

Legend:
Trypanosoma cruzi = assay: Antiparasitic activity against Trypanosoma cruzi T2 epimastigotes assessed as growth inhibition at 25 uM after 5 days; type: functional
Method in brief: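 Late-log epimastigotes were grown axenically at 28 °C in BHI-tryptose with 5% fetal calf serum and seeded at 2×10^6/mL in medium containing compound (DMSO stock; final DMSO ≤1%, 1% DMSO control). Growth was read as A590 at day 0 and day 5. Inhibition = {1 − [(Ap − A0p)/(Ac − A0c)]} × 100. Means of two experiments.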

[1] = Selectivity for Trypanosoma cruzi triosephosphate isomerase over human triosephosphate isomerase
[2] = molecular target: Triosephosphate isomerase, glycosomal (Trypanosoma cruzi) (UniProt P52270); assay: Inhibition of Trypanosoma cruzi triosephosphate isomerase at 400 uM after 2 hrs
Triosephosphate isomerase, glycosomal (Trypanosoma cruzi), sequence (P52270 whole entry): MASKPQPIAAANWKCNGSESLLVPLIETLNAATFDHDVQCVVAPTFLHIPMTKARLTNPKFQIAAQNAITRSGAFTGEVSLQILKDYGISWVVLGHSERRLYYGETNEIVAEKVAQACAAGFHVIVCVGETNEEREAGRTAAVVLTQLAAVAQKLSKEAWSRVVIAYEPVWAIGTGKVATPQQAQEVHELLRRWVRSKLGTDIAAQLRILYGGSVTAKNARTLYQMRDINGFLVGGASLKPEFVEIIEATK
Method in brief: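 Recombinant E. coli-expressed enzyme, dialyzed into 100 mM triethanolamine/10 mM EDTA pH 7.4, was incubated with compound (DMSO stock) in 100 mM triethanolamine, 10 mM EDTA, pH 7.4, 10% DMSO at 36 °C for 2 h. An aliquot was then assayed for activity (glyceraldehyde 3-phosphate to dihydroxyacetone phosphate, α-glycerol phosphate dehydrogenase-coupled) with 5 ng enzyme. Irreversible inhibition was scored as loss of activity; means of two experiments.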

Row | Ratio [1] | inhibition [2] | Structure (SMILES) | Activity (Trypanosoma cruzi)
1 | > 4 | 14% | O=[N+]([O-])c1ccc2c(c1)[n+]([O-])c1n2CCOC1 | Active
2 | > 4 | 38% | Cc1nncnc1CC(c1ccc([N+](=O)[O-])cc1)[N+]1([O-])CCOCC1 (stereo not given) | Active
3 | > 4 | 11% | Cc1c(C)[n+]([O-])c2cc(C=O)ccc2[n+]1[O-] | Active
4 | > 4 | 64% | Nc1ccc2c(c1)[n+]([O-])c1cc(Cl)ccc1[n+]2[O-] | Active
5 | > 4 | 13% | NC(=O)N/N=C/C=C/c1ccc([N+](=O)[O-])o1 | Active
6 | > 4 | 14% | CCCCCCNC(=O)N/N=C/c1ccc([N+](=O)[O-])s1 | Active
7 | > 4 | 47% | [O-][n+]1onc(-c2ccccc2)c1CN1CCSCC1 | Active
8 | > 4 | 27% | COc1ccc(/C=C/c2c(C)[n+]([O-])nc[n+]2[O-])cc1 | Active
9 | > 4 | 23% | [O-][N+]1=c2ccc(Br)cc2=[N+]([O-])C12CCCC2 | Active
10 | > 4 | 31% | CC1(C)[N+]([O-])=c2ccc(CN3CCN(C/C=C/c4ccccc4)CC3)cc2=[N+]1[O-] | Active
11 | > 4 | 60% | [O-][n+]1onc2ccc(/C=N/NC(=S)Nc3ccccc3)cc21 | Active
12 | > 4 | 45% | COc1ccc(C(=O)/C=C/c2ccc3no[n+]([O-])c3c2)cc1 | Active
13 | > 4 | 9% | [O-][n+]1onc2ccc(C=Cc3ccccc3F)cc21 | Active
14 | > 4 | 23% | Cc1c(C(=O)Nc2ccccc2)[n+]([O-])c2cc(CNC/C=C/c3ccccc3)ccc2[n+]1[O-] | Active
15 | > 4 | 16% | Cn1c2ccc(Cl)cc2c(-c2ccccc2)[n+]1[O-] | Active
16 | > 4 | 0% | O=C(N/N=C/c1ccc([N+](=O)[O-])o1)N1CCOCC1 | Active
17 | > 4 | 3% | COCCNC(=O)N/N=C/c1ccc2no[n+]([O-])c2c1 | Active
18 | > 4 | 25% | O=C(/C=C/c1cccs1)c1ccccc1O | Active
19 | > 4 | 30% | CC(=O)CN1C(=O)c2ccccc2C1=O | Active
20 | > 4 | 14% | CSc1ccc(/C=C/C(=O)c2ccccc2)cc1 | Active
21 | > 4 | 24% | [O-][n+]1onc2ccc(/C=N/N=C/c3ccccc3O)cc21 | Active

Row | Ratio [1] | inhibition [2] | Structure (SMILES) | Activity (Trypanosoma cruzi)
22 | > 4 | 7% | O=C(c1ccc2no[n+]([O-])c2c1)N1CCOCC1 | Active
23 | > 4 | 38% | Cc1nnc[n+]([O-])c1/C=C/c1ccc([N+](=O)[O-])o1 | Active
24 | > 4 | 26% | Cc1nnc(C)[n+]([O-])c1/C=C/c1ccc(N(C)C)cc1 | Active
25 | > 4 | 32% | COc1ccc(C=O)cc1-c1cc(C=O)ccc1O | Active
26 | > 4 | 72% | CCCCCCNC(=O)N/N=C/C=C/c1ccc([N+](=O)[O-])o1 | Active
27 | > 4 | 6% | Cc1ccc2c(c1)[n+]([O-])c(C)n2O | Active
28 | > 4 | 19% | N#Cc1c2ccccc2[n+]([O-])n1-c1ccc2ccccc2c1 | Active
29 | > 4 | 0% | O=Cc1cccc(OCCCN2C(=O)c3ccccc3C2=O)c1 | Active
30 | > 4 | 16% | COC(=O)N/N=C/c1ccc2nonc2c1 | Active
31 | > 4 | 5% | O=C(N/N=C/c1ccc([N+](=O)[O-])s1)N1CCOCC1 | Active
32 | > 4 | 26% | CC1(C)[N+]([O-])=c2ccc(COc3ccc(C=O)cc3)cc2=[N+]1[O-] | Active
33 | > 4 | 49% | O=C1C(=Cc2ccc([N+](=O)[O-])s2)C(=O)N(C2CCCCC2)S(=O)(=O)N1C1CCCCC1 | Active
34 | > 4 | 8% | Cc1nnc[n+]([O-])c1/C=C/c1ccc(N(C)C)cc1 | Active
35 | > 4 | 15% | C=CCNC(=S)N/N=C/C=C/c1ccco1 | Active
36 | > 4 | 23% | CC(=N\c1ccc(C)cc1)/C(C)=N/c1ccc(C)cc1 | Active
37 | – | 23% | [O-][n+]1onc(-c2ccccc2)c1CO | –
38 | > 4 | 0% | O=C1CC(=O)N(CCc2ccccc2)S(=O)(=O)N1CCc1ccccc1 | Active
39 | > 4 | 42% | C=CCNC(=S)N/N=C/c1ccc2c(c1)[n+]([O-])c(C)c(C)[n+]2[O-] | Active
40 | > 4 | 73% | NC(=O)N/N=C/c1ccc2no[n+]([O-])c2c1 | Active
41 | > 4 | 25% | CC(=O)Oc1c(C)c(C)c2c(c1C)CCC(C)(C(=O)NCCOc1c(S(=O)(=O)c3ccccc3)no[n+]1[O-])O2 (stereo not given) | Active
42 | > 4 | 29% | N#Cc1c2ccccc2[n+]([O-])n1-c1ccc([N+](=O)[O-])cc1 | Active

Row | Ratio [1] | inhibition [2] | Structure (SMILES) | Activity (Trypanosoma cruzi)
43 | > 4 | 2% | Cc1no[n+]([O-])c1/C=N/NC(N)=O | Active
44 | > 4 | 65% | CCOC(=O)c1nsc(-c2cc(C(C)(C)C)c(O)c(C(C)(C)C)c2)n1 | Active
45 | > 4 | 2% | COC(=O)N/N=C/c1c(C)no[n+]1[O-] | Active
46 | > 4 | 24% | Oc1ccc(N/C(S)=N/c2ccccc2)cc1 | Active
47 | > 4 | 18% | N#Cc1c(N)[n+]([O-])c2ccc(CN3CCN(C/C=C/c4ccccc4)CC3)cc2[n+]1[O-] | Active
48 | > 4 | 38% | O=C(NCCc1ccccc1)N/N=C/c1ccc2no[n+]([O-])c2c1 | Active
49 | > 4 | 33% | O=C(/C=C/c1ccccc1)c1ccccc1 | Active
50 | > 4 | 12% | [O-][N+]1=c2ccccc2=[N+]([O-])C12CCCC2 | Active
51 | > 4 | 22% | [O-][n+]1onc2ccc(C=Cc3ccc(Br)cc3)cc21 | Active
52 | > 4 | 12% | O=[N+]([O-])c1ccc2c(c1)c(OCc1ccccc1)nn2CCOCCN1CCSCC1 | Active
53 | > 4 | 27% | [O-][n+]1onc2ccc(/C=N/O)cc21 | Active
54 | > 4 | 0% | O=S(=O)(NCCc1ccccc1)NCCc1ccccc1 | Active
55 | > 4 | 0% | [O-][n+]1onc2ccc(CN3CCN(C/C=C/c4ccccc4)CC3)cc21 | Active
56 | > 4 | 0% | CCCCCCNS(=O)(=O)NCCCCCC | Active
57 | > 4 | 26% | O=C(Oc1ccccc1)N1CCOCC1 | Active
58 | > 4 | 45% | C=CCNC(=S)N/N=C/c1ccc2c(c1)[n+]([O-])c(C#N)c(N)[n+]2[O-] | Active
59 | > 4 | 0% | O=C(/C=C/c1ccco1)N1CCN(C/C=C/c2ccccc2)CC1 | Active
60 | > 4 | 17% | CCCCCCOC(=O)N/N=C/c1no[n+]([O-])c1C | Active
61 | > 4 | 0% | O=C(CN1C(=O)c2ccccc2C1=O)c1ccccc1 | Active
62 | > 4 | 69% | [O-][n+]1onc2ccc(/C=C\[S+]([O-])c3ccccc3)cc21 (stereo not given) | Active
63 | – | 7% | CC(=O)Oc1c(C)c(C)c2c(c1C)CCC(C)(C(=O)NCCO[N+](=O)[O-])O2 (stereo not given) | –

Row | Structure (SMILES) | Ratio [1] | inhibition [2] | Activity (Trypanosoma cruzi)
64 | O=Cc1c(-c2ccccc2)no[n+]1[O-] | > 4 | 53% | Active
65 | COc1ccc(NCc2c(-c3ccccc3)no[n+]2[O-])cc1 | > 4 | 39% | Active
66 | O=Cc1ccc2no[n+]([O-])c2c1 | > 4 | 14% | Active
67 | Cc1ccc2no[n+]([O-])c2c1 | > 4 | 8% | Active
68 | Cc1c(C=O)no[n+]1[O-] | > 4 | 27% | Active
